Laboratory results: ChEMBL document CHEMBL1134075, “Synthesis and hydrolytic stability studies of albendazole carrier prodrugs” (Bioorg Med Chem Lett, 2001)

How the values were obtained:
[1] = Partition coefficient (logP); format: physicochemical; conditions: octanol/water
Outline: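 Determined by RP-HPLC. log K = log[(tr − t0)/t0], with t0 the elution time of methanol. log K0 at 0% methanol was obtained by linear regression of log K versus percent methanol, using standards.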

[2] = Half life of the in human plasma; format: ADME, cell-free
Outline: (§1)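 Incubation at 37 °C in 80% human plasma, initial 4×10^-4 M (1% methanol). Plasma samples withdrawn at various times were extracted on a C18 cartridge, and appearance of albendazole was followed by HPLC. First-order k_obs came from the slope of log % formed albendazole versus time, and t1/2 = 0.693/k_obs. Mean ± SD.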

[3] = First order rate constant, k was determined in human plasma; format: ADME, cell-free; outline: as §1
[4] = First order rate constant, k was determined in pig liver Esterase; format: ADME, tissue-based, Sus scrofa
Outline: (§2)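 Pig liver esterase used in place of plasma, at 37 °C with initial 4×10^-4 M (1% methanol). Samples were C18-extracted over time and albendazole formation was tracked by HPLC. k_obs was taken from the slope of log % formed albendazole versus time, and t1/2 = 0.693/k_obs. Mean ± SD.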

[5] = Half life of the in pig liver Esterase; format: ADME, Sus scrofa; outline: as §2
[6] = Half life of the at pH 5.0; format: ADME
Outline: (§3)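 Buffer hydrolysis at 37 °C in HCl, acetate, phosphate or borate buffers. Methanolic stock was added to preheated buffer in screw-capped tubes, giving about 4×10^-4 M final (1% methanol). Samples were taken at intervals and chromatographed immediately by HPLC. First-order k_obs came from the slope of log % formed albendazole versus time, and t1/2 = 0.693/k_obs.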

[7] = Half life of the at pH 7.4; format: ADME; outline: as §3
[8] = First order rate constant, k was determined at pH 5.0; format: ADME; outline: as §3
[9] = First order rate constant, k was determined at pH 7.4; format: ADME; outline: as §3
[10] = First order rate constant, k was determined at pH 1; format: ADME; outline: as §3
[11] = First order rate constant, k was determined at pH 2; format: ADME; outline: as §3
[12] = First order rate constant, k was determined at pH 3; format: ADME; outline: as §3
[13] = First order rate constant, k was determined at pH 4; format: ADME; outline: as §3
[14] = First order rate constant, k was determined at pH 5; format: ADME; outline: as §3
[15] = First order rate constant, k was determined at pH 6; format: ADME; outline: as §3
[16] = First order rate constant, k was determined at pH 8; format: ADME; outline: as §3
[17] = First order rate constant, k was determined at pH 9; format: ADME; outline: as §3

Row | Compound | logP [1] | half-life [2] | k [3] | k [4] | half-life [5] | half-life [6] | half-life [7] | k [8] | further results
1 | CCCSc1ccc2c(c1)nc(NC(=O)OC)n2C(=O)OCC | 3.92 | 0.139 h | 83.29 10e-3 min-1 | 100.14 10e-3 min-1 | 0.115 h | 5.27 h | 2.02 h | 2.19 10e-3 min-1 | k [9]: 5.73 10e-3 min-1
2 | CCCSc1ccc2nc(NC(=O)OC)n(C(=O)OCC)c2c1 | 3.19 | 0.12 h | 96.33 10e-3 min-1 | 99.14 10e-3 min-1 | 0.117 h | 2.74 h | 2 h | 4.21 10e-3 min-1 | k [9]: 5.78 10e-3 min-1
3 | CCCSc1ccc2nc(NC(=O)OC)[nH]c2c1 [ALBENDAZOLE] | 3.07 |  |  |  |  |  |  |  | 
4 | CCCSc1ccc2c(c1)nc(NC(=O)OC)n2COC(=O)c1ccc(N)cc1.Cl | 2.91 | 0.929 h | 12.43 10e-3 min-1 | 15.29 10e-3 min-1 | 0.755 h | 3.84 h | 2.05 h | 3.01 10e-3 min-1 | k [10]: 0.3203 min⁻¹; k [11]: 0.2826 min⁻¹; k [12]: 0.0323 min⁻¹; k [13]: 0.0087 min⁻¹; k [14]: 0.003 min⁻¹; k [15]: 0.0036 min⁻¹; k [16]: 1.8066 min⁻¹; k [17]: 8 min⁻¹

More lines, main results first:

Row | logP [1] | half-life [2] | k [3] | k [4] | half-life [5] | half-life [6] | half-life [7] | k [8] | Compound | further results
5 | 3.17 |  |  |  |  |  |  |  | CCCSc1ccc2c(c1)nc(NC(=O)OC)n2C(=O)CC | 
6 | 2.82 |  |  |  |  |  |  |  | CCCSc1ccc2c(c1)nc(NC(=O)OC)n2C(C)=O | 
7 | 3.92 |  |  |  |  |  |  |  | CCCSc1ccc2c(c1)nc(NC(=O)OC)n2C(=O)CCC | 
